Experimental data gathered from unrelated publications.
Lines come from different studies, so protocols differ. pEC50, pIC50: −log10 of the molar value.
Cell line: MCF7
Effect on: cell growth or viability

SMILES | test | setting | measurement | result
CC(=NNC(=O)c1ccccc1Br)c1ccc(Nc2nnc(-c3ccc(Cl)cc3)c3ccccc23)cc1 | MTT | 1.25 µM, 24 h | viability | 31.3%
COc1cccc(CNC[C@@](C)(O)[C@@H]2CC[C@@H](C)C[C@H]2OCc2ccccc2)c1 | MTT | 10 µM, 72 h | inhibition | 76.8%
COc1ccc(-c2cc(-c3cccc(Br)c3)c3c(=O)[nH]c(=O)[nH]c3n2)cc1 | MTT | 48 h | pIC50 | 4.86
CC(=O)Nc1ccc(/C(C)=N/N=c2\sc(C(C)=O)nn2-c2ccc(C)cc2)cc1 | MTT | 2.5 µM | viability | 34.6%
COc1ccc(-c2cc(-c3ccc(Br)cc3)c3c(=O)[nH]c(=O)[nH]c3n2)cc1 | MTT | 48 h | pIC50 | 5.00
CC(=O)c1nn(-c2ccc(C)cc2)/c(=N/N=C(\C)c2ccc(NC(=O)c3ccccc3)cc2)s1 | MTT | 1.25 µM | viability | 5.3%
COc1cccc2c1C(=O)c1c(O)c3c(c(O)c1C2=O)C[C@@](O)(C(=O)CO)C[C@@H]3O[C@H]1C[C@H](N)[C@H](O)[C@H](C)O1 | MTT |  | GI50 | 7.32 µM
C=CC(=O)NC1CCN(c2ncc3ncnc(Nc4ccc(Oc5ccc6c(c5)ncn6C)c(C)c4)c3n2)CC1 |  |  | pEC50 | 5.28
C[C@@H]1CC[C@@H]([C@@](O)(CNCc2ccccc2)COCc2ccc(F)cc2)[C@H](OCc2ccc(F)cc2)C1 | MTT | 30 µM, 72 h | inhibition | 100%
COc1ccc(-c2cc(-c3ccc(C)cc3)nc3c2c(=O)n(C)c(=O)n3C)cc1OC | MTT | 48 h | pIC50 | 4.53
CC(=NNC(=O)c1ccc(N)cc1)c1ccc(Nc2nnc(-c3ccc(Cl)cc3)c3ccccc23)cc1 | MTT | 1.25 µM | cell death | 85.9%
CCOC(=O)c1nn(-c2cccc(Cl)c2)/c(=N/N=C(\C)c2ccc(NC(=O)c3ccc(Cl)cc3)cc2)s1 | MTT | 5 µM | viability | 3.67%
C[C@@H]1CC[C@@H]([C@@](O)(CNCc2ccccc2)COCc2ccccc2)[C@H](OCc2ccccc2)C1 | MTT | 10 µM, 72 h | inhibition | 94.8%
CC(=NNC(=O)c1ccncc1)c1ccc(Nc2nnc(-c3ccc(Cl)cc3)c3ccccc23)cc1 | MTT | 2.5 µM | cell death | 94.4%
Cc1ccc(-c2cc(-c3ccc(Cl)cc3)c3c(=O)[nH]c(=O)[nH]c3n2)cc1 | MTT | 48 h | pIC50 | 5.01
C[C@@H]1CC[C@@H]([C@](C)(O)CNCc2cccc(F)c2)[C@H](OCc2ccccc2)C1 | MTT | 10 µM, 72 h | inhibition | 72.7%
CC(=O)Nc1ccc(Oc2nnc(-c3ccc(Cl)cc3)c3ccccc23)cc1 | MTT | 0.625 µM, 24 h | viability | 4.91%
C[C@@H]1CC[C@@H]([C@](C)(O)CNCc2ccccc2)[C@H](OCc2ccccc2)C1 | MTT | 10 µM, 72 h | inhibition | 97.6%
CCOC(=O)c1nn(-c2cccc(Cl)c2)/c(=N/N=C(\C)c2ccc(NC(=O)c3ccccc3)cc2)s1 | MTT | 1.25 µM | viability | 2.59%
C[C@H](Nc1ccc2c(c1)OCCn1cc(N3C(=O)OC[C@H]3C(F)F)nc1-2)C(N)=O |  | 5 days | pEC50 | 7.71
CC(=NNC(=O)c1ccccc1Cl)c1ccc(Nc2nnc(-c3ccc(Cl)cc3)c3ccccc23)cc1 | MTT | 5 µM, 24 h | viability | 8.28%
CN(C)C(=O)c1cc2cnc(Nc3ccc(N4CCNCC4)cn3)nc2n1C1CCCC1 |  | 5 days | pEC50 | 7.00
CC(=NNC(N)=S)c1ccc(Nc2nnc(-c3ccc(Cl)cc3)c3ccccc23)cc1 | MTT | 0.156 µM | cell death | 49.5%
C[C@@H]1CC[C@@H]([C@@](C)(O)Cn2cnc3ccccc32)[C@H](OCc2ccccc2)C1 | MTT | 30 µM, 72 h | inhibition | 94.8%
COc1cc2ncnc(Nc3ccc4c(c3)/C(=C/c3cccc(Cl)c3)C(=O)N4C)c2cc1OC | MTT |  | pIC50 | 5.34
C[C@@H]1CC[C@@H]([C@](O)(CNCc2ccc(F)cc2)COCc2ccc(F)cc2)[C@H](OCc2ccc(F)cc2)C1 | MTT | 30 µM, 72 h | inhibition | 97.2%
CC(=NNC(=O)c1ccccc1O)c1ccc(Nc2nnc(-c3ccc(Cl)cc3)c3ccccc23)cc1 | MTT | 0.312 µM, 24 h | viability | 99.3%
CC(=O)c1nn(-c2ccccc2Cl)/c(=N/N=C(\C)c2ccc(NC(=O)c3ccccc3)cc2)s1 | MTT | 1.25 µM | viability | 6.34%
O=C(Nc1ccc(Oc2nnc(-c3ccc(Cl)cc3)c3ccccc23)cc1)c1cccc([N+](=O)[O-])c1 | MTT | 5 µM | cell death | 92.1%
C[C@@H]1CC[C@@H]([C@](O)(CNCc2cccc3ccccc23)COCc2ccccc2)[C@H](OCc2ccccc2)C1 | MTT | 30 µM, 72 h | inhibition | 87.7%
